Active and inactive are the calls of the source. The calls are words filed in the database; no cut-off is given here.
Legend:
[1] = Antiproliferative activity against human 5637 cells after 72 hrs by MTT assay; format: functional, cell-based; settings: Homo sapiens, 5637, 72 h
Procedure, shortened: (§1)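 Human bladder cancer cells were kept in RPMI 1640 with 10% FBS and penicillin/streptomycin at 37 °C, 5% CO₂. They were seeded at 5 × 10³ cells/well and exposed to serial log dilutions from 100 to 0.1 µM for 72 h, with DMSO for controls. Read-out was MTT, with formazan dissolved in DMSO and read at 570 nm. IC50 was the concentration inhibiting 50% relative to untreated controls. Three or more experiments in triplicate; mean ± SD.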

[2] = Antiproliferative activity against human RT4 cells after 72 hrs by MTT assay; format: functional, cell-based; settings: RT-4, 72 h; procedure, shortened: as §1
[3] = Antiproliferative activity against human RT112 cells after 72 hrs by MTT assay; format: functional, cell-based; settings: RT-112, 72 h; procedure, shortened: as §1
[4] = target: T1, N-acylethanolamine-hydrolyzing acid amidase (Homo sapiens) (UniProt Q02083); assay: (§2) Inhibition of recombinant human NAAA using PAMCA as substrate preincubated for 30 mins followed by substrate addition measured every 3 mins for 2.5 hrs by fluorescence HTS method
T1 sequence (whole entry): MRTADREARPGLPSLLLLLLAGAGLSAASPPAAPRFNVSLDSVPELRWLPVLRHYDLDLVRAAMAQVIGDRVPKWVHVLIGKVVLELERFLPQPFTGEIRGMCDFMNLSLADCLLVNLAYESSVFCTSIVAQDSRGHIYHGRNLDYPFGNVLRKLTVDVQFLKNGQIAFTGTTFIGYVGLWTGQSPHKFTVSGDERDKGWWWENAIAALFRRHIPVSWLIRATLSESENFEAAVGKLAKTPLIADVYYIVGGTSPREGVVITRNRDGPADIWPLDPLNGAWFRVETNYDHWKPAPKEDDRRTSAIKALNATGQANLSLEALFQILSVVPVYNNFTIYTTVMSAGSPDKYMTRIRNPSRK
Procedure, shortened: (§3)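 Human recombinant NAAA (25 ng, purity >95%) was used in 100 mM sodium acetate buffer and preincubated with inhibitor in DMSO for 30 min at room temperature. PAMCA was then added to a final 10 µM. Released 7-amino-4-methylcoumarin fluorescence was read at 460 nm every 3 min. […] Linearity was checked at 5–100 µM over 5 h.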

[5] = target: T2, N-acylethanolamine-hydrolyzing acid amidase (Homo sapiens, UniProt Q02083); assay: as §2; procedure, shortened: as §3
T2 sequence (Q02083 whole entry): T1 sequence (whole entry)

[6] = target: T1, N-acylethanolamine-hydrolyzing acid amidase (Homo sapiens); assay: Inhibition of NAAA in human RT112 cells assessed as increase in N-stearoylethanolamide level at 40 uM after 24 hrs by HPLC-MS/MS analysis; format: cell-based; settings: RT-112
Procedure, shortened: (§4)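 RT112 cells were treated with 40 µM inhibitor for 24 h. Cells and supernatant were pooled (1 ml) and spiked with d4-SEA and d4-LNEA internal standards. Protein was precipitated with cold acetone, and the supernatant was purified by SPE and stored at −80 °C. NAEs were quantified by LC-TripleTOF MS and reported in ng/ml as mean ± SD.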

[7] = target: T1, N-acylethanolamine-hydrolyzing acid amidase (Homo sapiens); assay: Inhibition of NAAA in human RT112 cells assessed as increase in N-oleoylethanolamide level at 40 uM after 24 hrs by HPLC-MS/MS analysis; format: cell-based; settings: RT-112; procedure, shortened: as §4
[8] = (§5) Anti-migratory activity against human RT112 cells at 40 nM after 24 hrs by wound healing assay relative to control; format: functional, RT-112
Procedure, shortened: (§6)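 RT112 cells seeded at 5 × 10⁵ cells/well to give a sub-confluent monolayer, then scratched (~1 mm wide). Debris was removed and medium replaced with medium containing inhibitor at 40 nM, with DMSO only for controls. Phase-contrast images were taken at 0 and 24 h. Wound closure was calculated as the initial wound area minus the cell-free area remaining at 24 h. Three or more experiments in triplicate; mean ± SD; Student's t-test.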

[9] = target: T1, N-acylethanolamine-hydrolyzing acid amidase (Homo sapiens); assay: Competitive inhibition of recombinant human NAAA at 100 uM in presence of varying levels of PAMCA as substrate preincubated for 30 mins followed by substrate addition measured every 3 mins for 2.5 hrs by Lineweaver-Burk plot analysis
Procedure, shortened: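 Human recombinant NAAA was used with PAMCA as substrate at varying concentrations, using the fluorescence assay in acetate buffer. Vmax and KM were derived from Michaelis–Menten fits, and inhibition mode was assigned from Lineweaver–Burk plots of 1/V against 1/[PAMCA].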

HT-1376 = assay: Antiproliferative activity against human HT-1376 cells after 72 hrs by MTT assay; format: functional, cell-based; settings: HT-1376, 72 h; procedure, shortened: as §1
[10] = target: T1, N-acylethanolamine-hydrolyzing acid amidase (Homo sapiens); assay: Inhibition of NAAA in human RT112 cells assessed as increase in N-palmitoylethanolamide level at 40 uM after 24 hrs by HPLC-MS/MS analysis; format: cell-based; settings: RT-112; procedure, shortened: as §4
[11] = target: T1, N-acylethanolamine-hydrolyzing acid amidase (Homo sapiens); assay: Reversible inhibition of recombinant human NAAA at 50 to 100 uM preincubated for 20 mins followed by 20-fold dilution and PAMCA substrate addition by fluorescence HTS method
Procedure, shortened: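 Reversibility test: human recombinant NAAA was incubated with inhibitor at 50 or 100 µM final for 20 min. The mixture was diluted twenty-fold and fresh inhibitor added (2.5–50 µM for the 50 µM series, 5–100 for the 100 µM series). The reaction was started with PAMCA and fluorescence was read. Activity was compared between the paired conditions.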

RT-112 = assay: as §5; format: functional; procedure, shortened: as §6
[12] = target: T1, N-acylethanolamine-hydrolyzing acid amidase (Homo sapiens); assay: Inhibition of recombinant human NAAA at 5 to 100 uM using PAMCA as substrate preincubated for 30 mins followed by substrate addition measured every 3 mins for 5 hrs by fluorescence HTS method; procedure, shortened: as §3

| Compound | IC50 [1] [µM] | IC50 [2] [µM] | IC50 [3] [µM] | inhibition [4] | IC50 [5] [µM] | inhibition [6] | inhibition [7] | Activity [8] [%] | inhibition [9] | IC50 (HT-1376) [µM] | inhibition [10] | inhibition [11] | Activity (RT-112) | inhibition [12] |
| --- | --- | --- | --- | --- | --- | --- | --- | --- | --- | --- | --- | --- | --- | --- |
| CCCCCCCCCCCCCCCCNC(=O)c1ccncc1 | 51.2 | 41.7 | 76.2 | Dose-dependent effect | 98 |  |  |  |  |  |  |  |  |  |
| CCCCCCCCCCCCCCCNC(=O)c1ccc2ccccc2c1 |  |  |  |  | > 100 |  |  |  |  |  |  |  |  |  |
| CCCCCCCCCCCCCCCCNC(=O)c1ccccc1O | 11.2 | 63.3 | 5.75 | Dose-dependent effect | 11 | Active | Active | 50 | Active | 10.2 | Active |  |  |  |
| CCCCCCCCCCCCCCCCNC(=O)[C@@H](O)c1ccccc1 | 18.8 | > 100 | 25 | Dose-dependent effect | 78 |  |  |  |  |  |  |  |  |  |
| CCCCCCCCCCCCCCCCNC(=O)[C@H](O)c1ccccc1 | 25 | 3.5 | 28.3 | Dose-dependent effect | 20 |  |  |  | Active |  |  | Active |  |  |
| CCCCCCCCCCCCCCCNC(=O)CCO | 40 |  | 58.3 |  | 34 | Active | Active |  | Active |  | Active | Active | Active | Active |
| CCCCCCCCCCCCCCCCNC(=O)c1cc(O)ccc1O | 7.25 |  | 7 | Dose-dependent effect | 38 | Active | Active | 80 | Active | 9.5 | Active |  |  |  |
| CCCCCCCCCCCCCCCCNC(=O)c1ccccc1 | 45 |  |  |  | 45 |  |  |  |  |  |  |  |  | Active |

From ChEMBL document CHEMBL3875220, “Development of new inhibitors for N-acylethanolamine-hydrolyzing acid amidase as promising tool against bladder cancer” (Bioorg Med Chem, 2017)
